Reference: ChEMBL document CHEMBL4311941, “Development of Multifunctional Histone Deacetylase 6 Degraders with Potent Antimyeloma Activity” (J Med Chem, 2019)
The source made the active and inactive calls. The calls are words filed in the database; no cut-off is given here.

Columns and labels:
Histone deacetylase 8 = target: T1, Histone deacetylase 8 (Homo sapiens, UniProt Q9BY41); test: Inhibition of human N-terminal tagged human HDAC8 expressed in HEK293T/17 using Boc-[TFA-Lys]-AMC as substrate preincubated for 10 mins followed by substrate addition and measured after 60 mins by fluorescence assay
T1 sequence (Q9BY41 whole entry): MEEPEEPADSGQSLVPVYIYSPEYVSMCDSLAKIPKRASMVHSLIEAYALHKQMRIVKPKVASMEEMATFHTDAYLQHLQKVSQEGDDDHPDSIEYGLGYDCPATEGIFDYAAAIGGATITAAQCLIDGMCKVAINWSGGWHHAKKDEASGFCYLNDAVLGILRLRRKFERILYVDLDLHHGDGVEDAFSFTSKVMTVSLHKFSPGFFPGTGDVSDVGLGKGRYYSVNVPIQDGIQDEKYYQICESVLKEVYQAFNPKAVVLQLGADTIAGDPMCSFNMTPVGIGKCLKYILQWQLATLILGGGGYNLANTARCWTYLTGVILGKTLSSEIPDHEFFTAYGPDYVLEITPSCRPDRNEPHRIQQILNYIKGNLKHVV

[1] = target: T2, Protein cereblon/Histone deacetylase 1 (Homo sapiens) (UniProt Q13547+Q96SW2); test: Protac activity at CRBN/HDAC1 in human MM1S cells assessed as HDAC1 degradation at 100 nM measured up to 8 hrs by Western blot analysis; assay type: cell-based
T2 sequence (Q13547 whole entry, looked up): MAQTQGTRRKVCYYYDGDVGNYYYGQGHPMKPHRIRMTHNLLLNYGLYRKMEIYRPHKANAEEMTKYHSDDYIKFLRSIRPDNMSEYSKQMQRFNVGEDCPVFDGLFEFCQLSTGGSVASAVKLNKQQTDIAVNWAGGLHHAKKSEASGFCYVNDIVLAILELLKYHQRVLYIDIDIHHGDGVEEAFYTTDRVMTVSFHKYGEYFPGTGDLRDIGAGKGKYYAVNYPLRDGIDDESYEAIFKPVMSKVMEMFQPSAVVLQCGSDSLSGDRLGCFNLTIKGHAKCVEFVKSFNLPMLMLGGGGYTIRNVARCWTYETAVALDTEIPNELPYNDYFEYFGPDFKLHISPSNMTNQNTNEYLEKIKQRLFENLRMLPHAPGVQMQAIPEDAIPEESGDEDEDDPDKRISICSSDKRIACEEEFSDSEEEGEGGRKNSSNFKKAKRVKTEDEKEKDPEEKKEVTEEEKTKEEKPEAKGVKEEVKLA
T2 sequence (Q96SW2 whole entry, looked up): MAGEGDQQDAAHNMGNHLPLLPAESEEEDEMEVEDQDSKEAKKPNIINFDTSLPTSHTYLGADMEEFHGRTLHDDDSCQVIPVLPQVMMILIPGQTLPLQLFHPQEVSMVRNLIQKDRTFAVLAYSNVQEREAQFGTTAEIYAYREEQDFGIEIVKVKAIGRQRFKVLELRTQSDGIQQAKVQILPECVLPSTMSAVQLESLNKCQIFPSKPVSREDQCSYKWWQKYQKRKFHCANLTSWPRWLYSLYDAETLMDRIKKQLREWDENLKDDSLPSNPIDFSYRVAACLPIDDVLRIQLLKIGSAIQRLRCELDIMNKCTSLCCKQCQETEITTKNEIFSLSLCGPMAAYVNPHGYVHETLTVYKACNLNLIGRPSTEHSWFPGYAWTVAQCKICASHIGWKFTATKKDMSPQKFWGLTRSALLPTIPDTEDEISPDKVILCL

[2] = target: Protein cereblon/Histone deacetylase 4 (Homo sapiens) (UniProt P56524+Q96SW2); test: Protac activity at CRBN/HDAC4 in human MM1S cells assessed as HDAC4 degradation at 100 nM measured after 6 hrs in presence of proteasome inhibitor MG132 by Western blot analysis; assay type: cell-based
Sequence of Protein cereblon/Histone deacetylase 4 (Homo sapiens) (P56524 whole entry, looked up): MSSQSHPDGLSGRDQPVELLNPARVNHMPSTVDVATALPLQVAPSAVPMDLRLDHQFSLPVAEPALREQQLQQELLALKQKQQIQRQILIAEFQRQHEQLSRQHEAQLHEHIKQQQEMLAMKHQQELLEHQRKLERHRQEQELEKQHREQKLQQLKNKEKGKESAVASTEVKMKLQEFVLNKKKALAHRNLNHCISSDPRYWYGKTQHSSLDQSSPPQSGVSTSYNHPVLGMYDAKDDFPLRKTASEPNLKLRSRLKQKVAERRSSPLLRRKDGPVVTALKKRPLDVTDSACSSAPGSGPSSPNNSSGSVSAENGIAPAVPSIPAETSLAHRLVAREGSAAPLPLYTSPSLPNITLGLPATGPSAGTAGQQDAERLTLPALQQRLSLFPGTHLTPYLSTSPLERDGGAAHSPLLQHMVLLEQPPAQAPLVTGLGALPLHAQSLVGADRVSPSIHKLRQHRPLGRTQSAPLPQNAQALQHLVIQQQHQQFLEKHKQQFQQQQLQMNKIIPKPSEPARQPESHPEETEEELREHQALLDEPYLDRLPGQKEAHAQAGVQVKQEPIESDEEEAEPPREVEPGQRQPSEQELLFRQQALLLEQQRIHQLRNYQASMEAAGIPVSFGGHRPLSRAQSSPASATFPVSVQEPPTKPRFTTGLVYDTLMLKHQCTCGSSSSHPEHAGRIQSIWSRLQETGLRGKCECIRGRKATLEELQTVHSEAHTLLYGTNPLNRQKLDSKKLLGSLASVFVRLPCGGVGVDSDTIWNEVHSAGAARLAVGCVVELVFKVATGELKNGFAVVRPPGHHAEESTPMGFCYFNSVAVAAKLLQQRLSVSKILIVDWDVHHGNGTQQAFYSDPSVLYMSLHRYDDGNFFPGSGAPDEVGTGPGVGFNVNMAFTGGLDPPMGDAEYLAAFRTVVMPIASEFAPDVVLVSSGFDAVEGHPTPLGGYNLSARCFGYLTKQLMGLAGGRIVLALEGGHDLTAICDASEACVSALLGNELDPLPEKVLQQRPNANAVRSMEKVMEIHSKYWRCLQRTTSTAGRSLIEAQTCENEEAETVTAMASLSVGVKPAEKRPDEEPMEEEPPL
Sequence of Protein cereblon/Histone deacetylase 4 (Homo sapiens) (Q96SW2 whole entry, looked up): as the sequence (Q96SW2 whole entry, looked up) above

[3] = target: T3, Protein cereblon/Protein deacetylase HDAC6 (Homo sapiens, UniProt Q9UBN7+Q96SW2); test: Protac activity at CRBN/HDAC6 in human RS4:11 cells assessed as HDAC6 degradation up to 10 uM incubated for 6 hrs by Western blot analysis; assay type: cell-based
T3 sequence (Q96SW2 whole entry, looked up): as above
T3 sequence (Q9UBN7 whole entry, looked up): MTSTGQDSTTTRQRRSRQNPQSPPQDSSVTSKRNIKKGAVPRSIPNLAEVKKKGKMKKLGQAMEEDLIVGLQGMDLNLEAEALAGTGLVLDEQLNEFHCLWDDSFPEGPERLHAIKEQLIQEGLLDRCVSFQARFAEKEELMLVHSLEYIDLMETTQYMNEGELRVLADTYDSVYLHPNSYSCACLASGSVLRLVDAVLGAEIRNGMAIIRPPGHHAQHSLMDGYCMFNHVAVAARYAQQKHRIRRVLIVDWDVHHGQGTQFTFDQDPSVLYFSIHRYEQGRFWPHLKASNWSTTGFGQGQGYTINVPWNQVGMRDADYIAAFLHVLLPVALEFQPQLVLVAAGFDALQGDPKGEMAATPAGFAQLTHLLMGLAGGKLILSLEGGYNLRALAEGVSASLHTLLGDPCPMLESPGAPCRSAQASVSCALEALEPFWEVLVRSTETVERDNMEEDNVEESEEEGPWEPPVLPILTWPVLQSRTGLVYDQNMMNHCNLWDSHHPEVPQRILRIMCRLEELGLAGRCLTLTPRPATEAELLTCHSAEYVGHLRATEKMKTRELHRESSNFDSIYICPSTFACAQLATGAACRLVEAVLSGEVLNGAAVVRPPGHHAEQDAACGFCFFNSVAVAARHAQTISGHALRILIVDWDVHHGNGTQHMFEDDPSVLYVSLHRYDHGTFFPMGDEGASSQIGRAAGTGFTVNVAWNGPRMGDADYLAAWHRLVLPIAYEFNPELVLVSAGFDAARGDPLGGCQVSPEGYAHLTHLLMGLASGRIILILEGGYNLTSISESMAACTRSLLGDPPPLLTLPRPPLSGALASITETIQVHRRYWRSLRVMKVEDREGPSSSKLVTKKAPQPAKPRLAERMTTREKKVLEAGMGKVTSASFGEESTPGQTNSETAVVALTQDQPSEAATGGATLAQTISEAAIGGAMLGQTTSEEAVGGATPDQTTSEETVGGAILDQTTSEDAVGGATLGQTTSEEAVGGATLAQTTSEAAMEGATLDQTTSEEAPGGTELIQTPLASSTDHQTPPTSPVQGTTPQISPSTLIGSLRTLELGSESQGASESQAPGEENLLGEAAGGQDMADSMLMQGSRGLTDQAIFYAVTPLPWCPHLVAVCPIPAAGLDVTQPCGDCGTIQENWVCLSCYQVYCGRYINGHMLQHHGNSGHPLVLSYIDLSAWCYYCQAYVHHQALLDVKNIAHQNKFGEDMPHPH

Histone deacetylase 1 = Histone deacetylase 1 (Homo sapiens, UniProt Q13547); test: Inhibition of human N-terminal tagged human HDAC1 expressed in HEK293T/17 using Ac-Gly-Ala-[Ac-Lys]-AMC as substrate preincubated for 10 mins followed by substrate addition and measured after 15 mins by fluorescence assay
Sequence of Histone deacetylase 1 (Q13547 whole entry): as the sequence (Q13547 whole entry, looked up) above

[4] = target: T2, Protein cereblon/Histone deacetylase 1 (Homo sapiens); test: Protac activity at CRBN/HDAC1 in human MM1S cells assessed as HDAC1 degradation at 100 nM measured after 6 hrs in presence of proteasome inhibitor MG132 by Western blot analysis; assay type: cell-based
[5] = target: T4, Protein cereblon/Zinc finger protein Aiolos (Homo sapiens) (UniProt Q96SW2+Q9UKT9); test: Protac activity at CRBN/IKZF3 in human MM1S cells assessed as IKZF3 degradation at 100 nM measured after 6 hrs in presence of NAE inhibitor MLN 4924 by Western blot analysis; assay type: cell-based
T4 sequence (Q96SW2 whole entry, looked up): as the sequence (Q96SW2 whole entry, looked up) above
T4 sequence (Q9UKT9 whole entry, looked up): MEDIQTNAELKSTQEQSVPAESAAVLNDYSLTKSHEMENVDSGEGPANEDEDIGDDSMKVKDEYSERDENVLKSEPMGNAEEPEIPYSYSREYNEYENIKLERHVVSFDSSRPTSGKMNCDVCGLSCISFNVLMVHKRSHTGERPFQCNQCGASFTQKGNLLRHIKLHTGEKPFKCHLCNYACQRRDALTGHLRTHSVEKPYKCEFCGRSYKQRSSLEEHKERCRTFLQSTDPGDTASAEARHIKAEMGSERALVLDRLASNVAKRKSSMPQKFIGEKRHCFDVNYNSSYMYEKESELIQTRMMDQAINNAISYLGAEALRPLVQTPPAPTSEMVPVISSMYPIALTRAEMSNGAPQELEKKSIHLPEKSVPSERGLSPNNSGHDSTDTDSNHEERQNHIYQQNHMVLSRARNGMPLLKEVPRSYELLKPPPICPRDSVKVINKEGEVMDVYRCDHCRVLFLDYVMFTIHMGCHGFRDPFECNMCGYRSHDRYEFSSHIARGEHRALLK
Summary of the method: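 MM1S cells seeded at 1 × 10^6 per well overnight. Pretreated 1 h with pomalidomide, Next-A, MLN 4924 or DMSO, then given 100 nM degrader or DMSO for 6 h. Lysed in RIPA with protease inhibitors, 10−40 μg protein run on SDS-PAGE and transferred to PVDF. Blots probed for IKZF1/IKZF3, detected by ECL and quantified by densitometry.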

[6] = target: T3, Protein cereblon/Protein deacetylase HDAC6; test: Protac activity at CRBN/HDAC6 in human MM1S cells assessed as HDAC6 degradation at 100 nM measured after 6 hrs in presence of HDAC6 inhibitor Next-A by Western blot analysis; assay type: cell-based
[7] = target: T4, Protein cereblon/Zinc finger protein Aiolos (Homo sapiens); test: Protac activity at CRBN/IKZF3 in human MM1S cells assessed as IKZF3 degradation at 100 nM incubated for 6 hrs followed by compound washout and measured after 12 hrs by Western blot analysis; assay type: cell-based
Summary of the method: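 MM1S cells treated with 100 nM degrader for 6 h, then washed with PBS to remove compound. IKZF3 followed by immunoblot over up to 48 h after washout: RIPA lysate, SDS-PAGE, PVDF transfer, HRP secondary antibody and ECL imaging.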

[8] = target: T3, Protein cereblon/Protein deacetylase HDAC6; test: Protac activity at CRBN/HDAC6 in human MM1S cells assessed as HDAC6 degradation at 100 nM measured after 1 to 4 hrs by Western blot analysis; assay type: cell-based
[9] = target: T3, Protein cereblon/Protein deacetylase HDAC6; test: Protac activity at CRBN/HDAC6 in human MM1S cells assessed as induction of alpha tubulin acetylation at 100 nM measured after 6 hrs in presence of proteasome inhibitor MG132 by Western blot analysis; assay type: cell-based
[10] = target: T4, Protein cereblon/Zinc finger protein Aiolos (Homo sapiens); test: Protac activity at CRBN/IKZF3 in human MM1S cells assessed as IKZF3 degradation at 100 nM measured after 6 hrs by Western blot analysis; assay type: cell-based
Summary of the method: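 Time course in MM1S cells (1 × 10^6 cells per well, seeded overnight) under 100 nM degrader. Whole-cell RIPA lysates analysed by 7.5−12% SDS-PAGE and PVDF immunoblot. Primary antibody at 4 °C overnight, HRP secondary 1 h, ECL detection with densitometry.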

[11] = target: T3, Protein cereblon/Protein deacetylase HDAC6; test: Protac activity at CRBN/HDAC6 in human A375 cells assessed as HDAC6 degradation up to 1 uM incubated for 6 hrs by Western blot analysis; assay type: cell-based
[12] = target: Histone deacetylase (Homo sapiens) (UniProt Q13547+O15379+Q9UBN7+Q92769+Q9UQL6+Q8WUI4+Q9BY41+Q96DB2+P56524+Q9UKV0+Q969S8); conditions: at 100 nM
MM1.S [13] = test: Antiproliferative activity against human MM1S cells assessed as reduction in cell viability measured after 72 hrs by resazurin dye based assay relative to control; assay type: functional
Summary of the method: (§1)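 MM1S cells seeded at 1 × 10^4 per well, left overnight, then given compound or DMSO vehicle (added as 5× dosing medium) for 72 h at 37 °C, 5% CO2. Resazurin added (10× solution, 1 mg/mL), then incubated overnight at 37 °C. OD read at 570 and 600 nm. Viability is relative to vehicle, n = 3. Curves fitted as [inhibitor] vs response (three parameters); test range 0.3 nM–3 μM.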

[14] = target: T3, Protein cereblon/Protein deacetylase HDAC6; test: Protac activity at CRBN/HDAC6 in human A431 cells assessed as HDAC6 degradation up to 10 uM incubated for 6 hrs by Western blot analysis; assay type: cell-based
[15] = target: T3, Protein cereblon/Protein deacetylase HDAC6; test: Protac activity at CRBN/HDAC6 in human MM1S cells assessed as HDAC6 degradation at 100 nM measured after 6 hrs in presence of E3 ligase ligand pomalidomide by Western blot analysis; assay type: cell-based
[16] = target: Cereblon/Ikaros (Homo sapiens) (UniProt Q96SW2+Q13422); test: Protac activity at CRBN/IKZF1 in human MM1S cells assessed as IKZF1 degradation at 100 nM measured after 6 hrs in presence of E3 ligase ligand pomalidomide by Western blot analysis; assay type: cell-based
[17] = target: T2, Protein cereblon/Histone deacetylase 1 (Homo sapiens); test: Protac activity at CRBN/HDAC1 in human MM1S cells assessed as HDAC1 degradation at 100 nM measured after 6 hrs in presence of proteasome inhibitor bortezomib by Western blot analysis; assay type: cell-based
MM1.S [18] = test: Antiproliferative activity against human MM1S cells assessed as reduction in cell viability at 1 uM measured after 72 hrs by resazurin dye based assay; assay type: functional
MM1.S [19] = test: Antiproliferative activity against human MM1S cells assessed as reduction in cell viability measured after 72 hrs by resazurin dye based assay; assay type: functional; summary of the method: as §1

IC50 (Histone deacetylase 8): 300 to 30000 nM | Activity [1]: inactive | Activity [2]: inactive | Activity [3]: Active | IC50 (Histone deacetylase 1): 300 to 30000 nM | Activity [4]: inactive | Activity [5]: inactive | Activity [6]: inactive | Activity [7]: inactive | Activity [8]: Dose-dependent effect | Activity [9]: inactive | Activity [10]: Active | Activity [11]: Active | inhibition [12]: inactive | Activity [14]: Active | Activity [15]: inactive | Activity [16]: Active | Activity [17]: inactive | EC50 (MM1.S [19]): 74.9 nM
Compound: CCCCN(Cc1ccc(C(=O)NO)cc1)C(=O)Nc1ccc(OCCCCCn2cc(CNc3cccc4c3C(=O)N(C3CCC(=O)NC3=O)C4=O)nn2)cc1 (stereo unspecified)
Imax (MM1.S [13]): 63.1% | Activity (MM1.S [18]): Active
